Tests used:
Format in all cases: functional
Mus musculus [1] = assay: Analgesic activity was measured on phenylquinone writhing in mice at 128 mg/kg subcutaneous dose; settings: sc
Summary of the method: (§1)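 Male Swiss albino mice, 18-22 g, five per group. Compound suspended in physiological saline with Tween 80 and given sc. 30 min later, 0.03% phenyl-p-benzoquinone given ip at 0.1 mL/10 g body weight. Total writhes per animal counted against a vehicle-treated control group. % change = (writhes treated/writhes control) × 100 − 100.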

Trichomonas vaginalis = assay: Compound was measured as concentration of compound required for 90% growth inhibition of Trichomonas vaginalis
Summary of the method: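 Tube dilution in modified TYM basal medium, with compound added in µg/mL of medium. Inoculum 1 × 10^5/mL T. vaginalis trophozoites pre-grown 48 h in the same medium. Incubated 24 and 48 h at 35 °C. Aliquots diluted in saline with 1% formaldehyde and counted in a Speirs-Levy chamber. MIC is the lowest concentration giving 90% growth inhibition.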

Mus musculus [2] = assay: Analgesic activity was measured on phenylquinone writhing in mice at 64 mg/kg subcutaneous dose; settings: sc; summary of the method: as §1
Mus musculus [3] = assay: Analgesic activity was measured of phenylquinone writhing in mice at 16 mg/kg subcutaneous dose; settings: sc; summary of the method: as §1
Mus musculus [4] = assay: Analgesic activity was measured of phenylquinone writhing in mice at 32 mg/kg subcutaneous dose; settings: sc; summary of the method: as §1
Mus musculus [5] = assay: Analgesic activity was measured of phenylquinone writhing in mice at 4 mg/kg subcutaneous dose; settings: sc; summary of the method: as §1
Mus musculus [6] = assay: Analgesic activity was measured of phenylquinone writhing in mice at 64 mg/kg subcutaneous dose; settings: sc; summary of the method: as §1
Mus musculus [7] = assay: Analgesic activity was measured of phenylquinone writhing in mice at 8 mg/kg subcutaneous dose; settings: sc; summary of the method: as §1
Mus musculus [8] = assay: Analgesic activity was measured on phenylquinone writhing in mice at 50 mg/kg subcutaneous dose; settings: sc; summary of the method: as §1
Mus musculus [9] = assay: Analgesic activity was measured on phenylquinone writhing in mice at 56 mg/kg subcutaneous dose; settings: sc; summary of the method: as §1

Compound O=S(=O)(c1ccccc1)N1[C@@H]2CC=CN[C@@H]21 (stereo partly drawn) has an inhibition in vivo at 128 mg/kg (Mus musculus [1]) of 47%.

Compound CC(=O)Nc1ccc(S(=O)(=O)N2[C@@H]3CC=CN(C)[C@@H]32)cc1 (stereo partly drawn) has an inhibition in vivo at 128 mg/kg (Mus musculus [1]) of 95% and an MIC (Trichomonas vaginalis) of less than 10 µg/mL.

For CN1C=CC[C@@H]2[C@H]1N2S(C)(=O)=O (stereo partly drawn), the inhibition in vivo at 128 mg/kg (Mus musculus [1]) was 50% and the MIC (Trichomonas vaginalis) was less than 10 µg/mL.

CN1C=CC[C@@H]2[C@H]1N2C#N was tested, and the inhibition in vivo at 64 mg/kg (Mus musculus [2]) was 86% and the MIC (Trichomonas vaginalis) was less than 10 µg/mL.

CN1C=CC[C@@H]2[C@H]1N2S(=O)(=O)c1ccc(N)cc1 (stereo partly drawn) gave an inhibition in vivo at 16 mg/kg (Mus musculus [3]) of 45%, an inhibition in vivo at 32 mg/kg (Mus musculus [4]) of 69% and an inhibition in vivo at 4 mg/kg (Mus musculus [5]) of 23%. For the same compound, the inhibition in vivo at 64 mg/kg (Mus musculus [6]) was 78%, the inhibition in vivo at 8 mg/kg (Mus musculus [7]) was 40% and the inhibition in vivo at 128 mg/kg (Mus musculus [1]) was 97%. The MIC (Trichomonas vaginalis) was less than 10 µg/mL.

In the case of CN1C=CC[C@@H]2[C@H]1N2S(=O)(=O)c1ccccc1 (stereo partly drawn), the inhibition in vivo at 64 mg/kg (Mus musculus [2]) is reported as 92% and the MIC (Trichomonas vaginalis) is reported as less than 10 µg/mL.

CC(=O)Oc1ccccc1C(=O)O [ASPIRIN] gave an inhibition in vivo at 50 mg/kg (Mus musculus [8]) of 50%.

For CCC(=O)O[C@](Cc1ccccc1)(c1ccccc1)[C@H](C)CN(C)C [PROPOXYPHENE], the inhibition in vivo at 56 mg/kg (Mus musculus [9]) was 50%.

From ChEMBL document CHEMBL1121818, “Some reactions of 1,4-dihydropyridines with organic azides. Synthesis of 2,7-diazabicyclo[4.1.0]hept-3-enes with analgesic and antiprotozoal activity” (1981)
